Test results published in ChEMBL document CHEMBL1133118 (J Med Chem, 2000).

What was measured:
Adenosine receptor A1 [1] = target: T1, Adenosine receptor A1 (Homo sapiens, UniProt P30542); experiment: Displacement of [3H]DPCPX from human adenosine A1 receptor expressed in CHO cells; range 1.72-2.36; assay type: cell-based
T1 sequence (P30542 whole entry): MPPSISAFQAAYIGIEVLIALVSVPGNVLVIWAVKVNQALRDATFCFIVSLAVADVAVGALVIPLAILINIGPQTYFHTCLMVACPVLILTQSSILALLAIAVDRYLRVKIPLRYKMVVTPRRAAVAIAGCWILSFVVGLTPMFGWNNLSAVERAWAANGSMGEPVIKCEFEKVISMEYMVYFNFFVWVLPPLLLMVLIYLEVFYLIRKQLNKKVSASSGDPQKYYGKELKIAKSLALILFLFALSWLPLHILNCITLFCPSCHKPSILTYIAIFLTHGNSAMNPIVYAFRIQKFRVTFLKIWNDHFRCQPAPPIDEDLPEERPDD

[2] = target: Adenosine receptors; A1 & A3 (Homo sapiens) (UniProt P30542+P0DMS8); experiment: Ratio of binding affinity of human A1 receptor to that of human A3 receptor; assay type: protein assay
Outline: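 Ki ratio from displacement in CHO membranes, 6–8 concentrations, n=3-6, filtration counting. A1: 1 nM [3H]DPCPX, 50 μg protein, 120 min at 25 °C, nonspecific with 10 μM CHA. A3: 1 nM [3H]MRE3008-F20, 50 μg protein, Tris/10 mM MgCl2 pH 7.4, 120 min at 4 °C, nonspecific with 1 μM MRE3008-F20.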

Adenosine receptor A2b [3] = target: T2, Adenosine receptor A2b (Homo sapiens, UniProt P29275); experiment: Displacement of [3H]-DPCPX from Adenosine A2b receptor expressed in […]; range 7.4-11.3; assay type: cell-based
T2 sequence (P29275 whole entry): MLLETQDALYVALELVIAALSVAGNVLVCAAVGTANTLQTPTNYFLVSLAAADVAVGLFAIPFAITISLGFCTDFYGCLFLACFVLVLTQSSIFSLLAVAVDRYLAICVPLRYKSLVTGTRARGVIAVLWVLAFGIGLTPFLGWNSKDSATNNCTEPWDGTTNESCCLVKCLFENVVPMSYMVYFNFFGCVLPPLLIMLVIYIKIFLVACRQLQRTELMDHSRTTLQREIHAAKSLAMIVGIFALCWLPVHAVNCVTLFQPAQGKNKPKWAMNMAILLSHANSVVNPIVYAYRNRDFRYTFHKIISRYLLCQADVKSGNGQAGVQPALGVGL

Adenosine receptor A3 [4] = target: T3, Adenosine receptor A3 (Homo sapiens, UniProt P0DMS8); experiment: Displacement of [3H]MRE3008-F20 from human adenosine A3 receptor expressed in CHO cells; range 664-738; assay type: cell-based
T3 sequence (P0DMS8 whole entry): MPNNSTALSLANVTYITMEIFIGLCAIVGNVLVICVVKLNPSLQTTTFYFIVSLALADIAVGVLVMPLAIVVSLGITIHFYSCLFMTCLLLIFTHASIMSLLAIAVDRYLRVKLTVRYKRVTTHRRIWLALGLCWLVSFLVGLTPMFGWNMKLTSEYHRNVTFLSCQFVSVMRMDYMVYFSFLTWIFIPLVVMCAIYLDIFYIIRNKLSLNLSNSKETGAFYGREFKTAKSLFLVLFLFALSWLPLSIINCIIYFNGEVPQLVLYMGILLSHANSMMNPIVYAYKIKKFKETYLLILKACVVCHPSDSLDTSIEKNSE

[5] = target: T4, Adenosine receptor A3 (Homo sapiens) (UniProt P0DMS8); experiment: Percent reversal of 100 nM IB-MECA-inhibited cAMP accumulation in CHO cells expressing human adenosine A3 receptor at 1 uM; assay type: functional, cell-based
T4 sequence (whole entry): T3 sequence (P0DMS8 whole entry)
Outline: (§1)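 CHO cells stably expressing human A3 receptor; membranes in 50 mM Tris HCl, 10 mM MgCl2, 1 mM EDTA pH 7.4 with 5 μM GTP, 0.5 mM […] and 2.0 IU/mL adenosine deaminase. Preincubated 10 min at 37 °C, then IB-MECA (100 nM) and/or antagonist with 1 mM ATP and 10 μM forskolin for 10 min. Boiled 2 min. cAMP read by [3H]cAMP competition with adrenal binding protein.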

[6] = target: Adenosine receptors; A2b & A3 (Homo sapiens) (UniProt P29275+P0DMS8); experiment: Ratio of binding affinity of human A2B receptor to that of human A3 receptor; assay type: protein assay
Outline: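 Ki ratio, n=3-6, 6–8 concentrations. A2B in HEK-293 membranes (20 μg): 40 nM [3H]DPCPX, 50 mM Tris HCl, 10 mM MgCl2, 1 mM EDTA, 0.1 mM benzamidine pH 7.4, 2 IU/mL adenosine deaminase, 60 min at 25 °C, nonspecific with 100 μM NECA. A3 in CHO membranes (50 μg): 1 nM [3H]MRE3008-F20, 120 min at 4 °C.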

Adenosine receptor A1 [7] = target: T1, Adenosine receptor A1; experiment: Displacement of [3H]DPCPX from human adenosine A1 receptor expressed in CHO cells; range 83-120; assay type: cell-based
Adenosine receptor A2b [8] = target: T2, Adenosine receptor A2b; experiment: Displacement of [3H]DPCPX from Adenosine A2b receptor expressed in […]; range 55-68; assay type: cell-based
Outline: (§2)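 Human recombinant A2B receptor was expressed in HEK-293 cell membranes (20 μg protein). Incubated with 40 nM [3H]DPCPX in 50 mM Tris HCl, 10 mM MgCl2, 1 mM EDTA, 0.1 mM benzamidine, pH 7.4, with 2 IU/mL adenosine deaminase, at least 6–8 test concentrations, 60 min, 25 °C. Nonspecific binding was taken with 100 μM NECA; n=3-6.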

[9] = target: T4, Adenosine receptor A3 (Homo sapiens); settings: CHO, 1 uM
Adenosine receptor A2a [10] = target: T5, Adenosine receptor A2a (Homo sapiens, UniProt P29274); experiment: Displacement of [3H]-SCH- 58261 from human adenosine A2A receptor expressed in CHO cells; range 85-164; assay type: cell-based
T5 sequence (P29274 whole entry): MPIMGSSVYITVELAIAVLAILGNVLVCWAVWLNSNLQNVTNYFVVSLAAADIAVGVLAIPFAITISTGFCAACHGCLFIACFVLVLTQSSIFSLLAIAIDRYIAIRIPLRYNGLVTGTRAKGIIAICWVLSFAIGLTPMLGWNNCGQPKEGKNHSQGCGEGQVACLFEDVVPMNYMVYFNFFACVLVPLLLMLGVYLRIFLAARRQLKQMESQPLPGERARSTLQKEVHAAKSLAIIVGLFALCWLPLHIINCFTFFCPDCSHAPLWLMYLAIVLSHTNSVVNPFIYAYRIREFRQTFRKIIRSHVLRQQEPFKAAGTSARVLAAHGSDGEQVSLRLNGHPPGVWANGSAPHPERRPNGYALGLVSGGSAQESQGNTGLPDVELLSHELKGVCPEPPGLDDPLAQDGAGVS
Outline: (§3)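 Membranes from CHO cells stably expressing human A2A receptor, grown in DMEM/F12 without nucleosides, resuspended in 50 mM Tris HCl, 10 mM MgCl2, pH 7.4; 50 μg protein/assay. Competition with [3H]SCH 58261 at 6–8 or more compound concentrations, 60 min at 25 °C; nonspecific binding with 50 μM NECA. Filtration on GF/B filters, scintillation counting; n=3-6.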

Adenosine receptor A3 [11] = target: T3, Adenosine receptor A3; experiment: Displacement of [3H]MRE3008-F20 from human adenosine A3 receptor expressed in CHO cells; range 33-48; assay type: cell-based
Adenosine receptor A2b [12] = target: T2, Adenosine receptor A2b; experiment: Displacement of [3H]DPCPX from Adenosine A2b receptor expressed in […]; range 70-94; assay type: cell-based
Adenosine receptor A3 [13] = target: T3, Adenosine receptor A3; experiment: Displacement of [3H]MRE3008-F20 from human adenosine A3 receptor expressed in CHO cells; […]; assay type: cell-based
Adenosine receptor A3 [14] = target: T3, Adenosine receptor A3; experiment: Inhibition of cAMP accumulation in CHO cells expressing human adenosine A3 receptor; assay type: functional, cell-based
Adenosine receptor A3 [15] = target: T3, Adenosine receptor A3; experiment: Inhibition of cAMP accumulation in CHO cells expressing human adenosine A3 receptor; range 2.5-9.3; assay type: functional, cell-based
Adenosine receptor A3 [16] = target: T3, Adenosine receptor A3; experiment: Displacement of [3H]MRE3008-F20 from human adenosine A3 receptor expressed in CHO cells; range 0.51-0.70; assay type: cell-based
Adenosine receptor A2b [17] = target: T2, Adenosine receptor A2b; experiment: Displacement of [3H]DPCPX from Adenosine A2b receptor expressed in […]; range 188-320; assay type: cell-based; outline: as §2
Adenosine receptor A3 [18] = target: T3, Adenosine receptor A3; experiment: Displacement of [3H]MRE3008-F20 from human adenosine A3 receptor expressed in CHO cells; range 691-952; assay type: cell-based
Adenosine receptor A1 [19] = target: T1, Adenosine receptor A1; experiment: Displacement of [3H]DPCPX from human adenosine A1 receptor expressed in CHO cells; range 4.72-6.23; assay type: cell-based
Adenosine receptor A2b [20] = target: T2, Adenosine receptor A2b; experiment: Displacement of [3H]-DPCPX from Adenosine A2b receptor expressed in CHO cells; range 8-18; assay type: cell-based; settings: in the assay text read “HEK-293 cells” for “CHO cells”; outline: as §2
[21] = target: T4, Adenosine receptor A3 (Homo sapiens); experiment: Percentage of blockade by 1 uM of the inhibition by 100 nM IB-MECA-inhibited cAMP accumulation in CHO cells expressing human adenosine A3 receptor.; assay type: functional, cell-based; outline: as §1
Adenosine receptor A2a [22] = target: T5, Adenosine receptor A2a; experiment: Displacement of [3H]-SCH- 58261 from human adenosine A2A receptor expressed in CHO cells; range 0.65-1.06; assay type: cell-based; outline: as §3
Adenosine receptor A3 [23] = target: T3, Adenosine receptor A3; experiment: Displacement of [3H]MRE3008-F20 from human adenosine A3 receptor expressed in CHO cells; range 1.42-1.79; assay type: cell-based
Adenosine receptor A2b [24] = target: T2, Adenosine receptor A2b; experiment: Displacement of [3H]DPCPX from Adenosine A2b receptor expressed in […]; range 107-210; assay type: cell-based
Adenosine receptor A2a [25] = target: T5, Adenosine receptor A2a; experiment: Displacement of [3H]-SCH- 58261 from human adenosine A2A receptor expressed in CHO cells; range 160-210; assay type: cell-based
Outline: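 CHO membranes expressing human A2A receptor (50 μg protein) in 50 mM Tris HCl, 10 mM MgCl2, pH 7.4, competed against [3H]SCH 58261. At least 6–8 test concentrations were used, with 60 min incubation at 25 °C. Nonspecific binding defined by 50 μM NECA; n=3-6.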

Adenosine receptor A3 [26] = target: T3, Adenosine receptor A3; experiment: Inhibition of cAMP accumulation in CHO cells expressing human adenosine A3 receptor; range 10.8-21.5; assay type: functional, cell-based
[27] = target: T4, Adenosine receptor A3 (Homo sapiens); settings: CHO, 1 uM; remark: listed apart in the source
Adenosine receptor A3 [28] = target: T3, Adenosine receptor A3; experiment: Inhibition of cAMP accumulation in CHO cells expressing human adenosine A3 receptor; range 1.1-3.8; assay type: functional, cell-based
Adenosine receptor A1 [29] = target: T1, Adenosine receptor A1; experiment: Displacement of [3H]DPCPX from human adenosine A1 receptor expressed in CHO cells; range 6.5-8.7; assay type: cell-based
Adenosine receptor A2a [30] = target: T5, Adenosine receptor A2a; experiment: biochemical
Adenosine receptor A2b [31] = target: T2, Adenosine receptor A2b; experiment: Displacement of [3H]DPCPX from Adenosine A2b receptor expressed in […]; range 19-27; assay type: cell-based
[32] = target: T4, Adenosine receptor A3 (Homo sapiens); experiment: Percent reversal of 100 nM IB-MECA-inhibited cAMP accumulation in CHO cells expressing human adenosine A3 receptor at 1 uM; range 92-102; assay type: functional, cell-based; outline: as §1

`CC(C)CCn1cc2c(nc(N)n3nc(-c4ccco4)nc23)n1` showed a Ki (Adenosine receptor A1 [1]) of 0.002 µM, a Ratio [2] of 0.002 and a Ki (Adenosine receptor A2b [3]) of 0.0091 µM. The Ki (Adenosine receptor A3 [4]) was 0.7 µM, the inhibition [5] was 14% and the Ratio [6] was 0.013.
For `CC(C)CCn1cc2c(nc(NC(=O)Nc3cccc(Cl)c3)n3nc(-c4ccco4)nc23)n1`, the Ki (Adenosine receptor A1 [7]) was 0.1 µM, the Ratio [2] was 2.5 and the Ki (Adenosine receptor A2b [8]) was 0.061 µM. The inhibition [9] was 45%, the Ki (Adenosine receptor A2a [10]) was 0.115 µM and the Ki (Adenosine receptor A3 [11]) was 0.04 µM. For the same compound, the Ratio [6] was 1.5.
In the case of `COc1ccc(NC(=O)Nc2nc3nn(CCc4ccccc4)cc3c3nc(-c4ccco4)nn23)cc1`, the Ki (Adenosine receptor A2b [12]) is reported as 0.081 µM, the Ratio [2] is reported as 205 and the Ki (Adenosine receptor A3 [13]) is reported as 0.00098 µM. It also gave an IC50 (Adenosine receptor A3 [14]) of 0.0139 µM and a Ratio [6] of 82.6.
Compound `CCn1cc2c(nc(NC(=O)Nc3ccc(OC)cc3)n3nc(-c4ccco4)nc23)n1` has a Ratio [2] of 1710, an IC50 (Adenosine receptor A3 [15]) of 0.0048 µM and a Ki (Adenosine receptor A3 [16]) of 0.0006 µM. The Ki (Adenosine receptor A2b [17]) was 0.245 µM and the Ratio [6] was 408.
`CC(C)=CCn1cc2c(nc(N)n3nc(-c4ccco4)nc23)n1` gave a Ki (Adenosine receptor A3 [18]) of 0.811 µM, a Ki (Adenosine receptor A1 [19]) of 0.00542 µM and a Ratio [2] of 0.006. It also gave a Ki (Adenosine receptor A2b [20]) of 0.012 µM, an inhibition [21] of 12% and a Ki (Adenosine receptor A2a [22]) of 0.0008 µM. It also gave a Ratio [6] of 0.014.
`CCn1cc2c(nc(NC(=O)Nc3cccc(Cl)c3)n3nc(-c4ccco4)nc23)n1` gave a Ki (Adenosine receptor A3 [23]) of 0.0016 µM, a Ki (Adenosine receptor A2b [24]) of 0.15 µM and a Ki (Adenosine receptor A2a [25]) of 0.18 µM. The Ratio [2] was 155, the IC50 (Adenosine receptor A3 [26]) was 0.0148 µM and the inhibition [27] was 68%. It also gave a Ratio [6] of 93.7.
`COc1ccc(NC(=O)Nc2nc3ccc(Cl)cc3c3nc(-c4ccco4)nn23)cc1` was tested, and the IC50 (Adenosine receptor A3 [28]) was 0.002 µM, the Ratio [2] was 43 and the Ki (Adenosine receptor A1 [29]) was 0.0076 µM. It also gave a Ki (Adenosine receptor A2a [30]) of 0.0094 µM, a Ki (Adenosine receptor A2b [31]) of 0.022 µM and an inhibition [32] of 97%. For the same compound, the Ratio [6] was 158.
